Laboratory results reported in ChEMBL document CHEMBL1154721, “Synthesis, antitumor activity and molecular docking study of novel sulfonamide-Schiff's bases, thiazolidinones, benzothiazinones and their C-nucleoside derivatives” (Eur J Med Chem, 2010).
Values after ≈ are worked out from the molar mass of the structure shown.

Legend:
[1] = Inhibition of PTK
MCF7 = experiment: Cytotoxicity against human MCF7 cells after 48 hrs by SRB assay; type: functional, cell-based
Summary of the method: (§1)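 Cells were seeded and left 24 h to attach before dosing, then exposed to test compound at […], in triplicate wells per dose. Incubation was 48 h at 37 °C under 5% CO2. Cells were then fixed, washed and stained with sulforhodamine B, excess dye was removed with acetic acid, bound dye was recovered in Tris-EDTA buffer, and colour intensity was read on an ELISA reader.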

HeLa = experiment: Cytotoxicity against human HeLa cells after 48 hrs by SRB assay; type: functional, cell-based; summary of the method: as §1

Structure (SMILES) | Ki [1] | IC50 (MCF7) | IC50 (HeLa)
COc1ccc(C2Sc3ccccc3C(=O)N2c2ccc(S(=O)(=O)Nc3ccccn3)cc2)c(O)c1 (stereo unspecified) | 4.72 µM | – | –
O=C1c2ccccc2SC(c2c[nH]c3ccccc23)N1c1ccc(S(=O)(=O)Nc2ccccn2)cc1 (stereo unspecified) | 0.553 µM | – | –
COc1ccc(C2SCC(=O)N2c2ccc(S(=O)(=O)Nc3ccccn3)cc2)cc1 (stereo unspecified) | 0.705 µM | – | –
COc1ccc(C2Sc3ccccc3C(=O)N2c2ccc(S(=O)(=O)Nc3ccccn3)cc2)cc1OC (stereo unspecified) | 2.51 µM | – | –
COc1cc(/C=N/c2ccc(S(=O)(=O)Nc3ccccn3)cc2)cc(OC)c1OC | 0.526 µM | – | –
COc1ccc(/C=N/c2ccc(S(=O)(=O)Nc3ccccn3)cc2)c(O)c1 | 0.258 µM | – | –
COc1cc(C2SCC(=O)N2c2ccc(S(=O)(=O)Nc3ccccn3)cc2)cc(OC)c1OC (stereo unspecified) | 5.32 µM | – | –
COc1cc(C2Sc3ccccc3C(=O)N2c2ccc(S(=O)(=O)Nc3ccccn3)cc2)cc(OC)c1OC (stereo unspecified) | 48.7 µM | – | –
O=S(=O)(Nc1ccccn1)c1ccc(/N=C/[C@H](O)[C@H](O)[C@@H](O)[C@@H](O)CO)cc1 | 0.331 µM | – | –
COc1ccc(C2SCC(=O)N2c2ccc(S(=O)(=O)Nc3ccccn3)cc2)c(O)c1 (stereo unspecified) | 15.4 µM | – | –
O=C1CSC([C@H](O)[C@H](O)[C@@H](O)[C@@H](O)CO)N1c1ccc(S(=O)(=O)Nc2ccccn2)cc1 (stereo partly specified) | 2.35 µM | – | –
COc1ccc(/C=N/c2ccc(S(=O)(=O)Nc3ccccn3)cc2)cc1OC | 0.258 µM | – | –
COc1ccc(C2SCC(=O)N2c2ccc(S(=O)(=O)Nc3ccccn3)cc2)cc1OC (stereo unspecified) | 1.05 µM | – | –
O=c1[nH]cc(F)c(=O)[nH]1 [FLUOROURACIL] | – | 0.67 µg/mL (≈ 5.15 µM) | 1.01 µg/mL (≈ 7.76 µM)
Nc1ccc(S(=O)(=O)Nc2ccccn2)cc1 [SULFAPYRIDINE] | 3.59 µM | – | –
